ChEMBL document CHEMBL5154634, “A Modular Synthetic Route Involving N-Aryl-2-nitrosoaniline Intermediates Leads to a New Series of 3-Substituted Halogenated Phenazine Antibacterial Agents” (J Med Chem, 2021)
≈ marks a conversion by molar mass, not a printed value. Calls of active or inactive are those of the source. The rule behind the calls is not given here.

Experiments:
[1] = Dissociation constant, pKa of the compound at 125 uM by UV-vis spectrophotometric analysis; assay type: physicochemical
Procedure, shortened: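 Compound at 125 μM final in phosphate buffers (KH₂PO₄/Na₂HPO₄) in 1:1 water/methanol, pH 4.07–9.66; ammonium hydroxide added for pH above 9.80. UV-vis scans 200–800 nm to find λmax of phenol and phenolate forms. Absorbance at each λmax plotted against pH.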

[2] = test system: Staphylococcus epidermidis; test: Antibacterial activity against methicillin-resistant Staphylococcus epidermidis ATCC 35984 assessed as bacterial growth inhibition incubated for 16 hrs by broth microdilution susceptibility test; assay type: functional
Procedure, shortened: (§1)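 CLSI broth microdilution with 11 twofold dilutions (0.05–50 μM). About 10^5 cells per well from a log-phase culture. DMSO vehicle up to 0.5% v/v. At least three independent experiments.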

Staphylococcus aureus [3] = test: Antibacterial activity against methicillin-resistant Staphylococcus aureus BAA-1707 assessed as bacterial growth inhibition incubated for 16 hrs by broth microdilution susceptibility test; assay type: functional; procedure, shortened: as §1
Enterococcus faecium [4] = test: Antibacterial activity against vancomycin-resistant Enterococcus faecium ATCC 700221 assessed as bacterial growth inhibition incubated for 16 hrs by broth microdilution susceptibility test; assay type: functional
Procedure, shortened: (§2)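 CLSI broth microdilution with 11 twofold dilutions (0.05–50 μM). Medium was LB for the staphylococci and BHI for VRE 700221. About 10^5 cells per well from a log-phase culture. […] DMSO vehicle up to 0.5% v/v. At least three independent experiments.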

[5] = Binding affinity to Fe2+ assessed as compound-Fe2+ complex formation by UV-vis spectroscopy
[6] = test system: Staphylococcus epidermidis; test: Antibiofilm activity against methicillin-resistant Staphylococcus epidermidis ATCC 35984 biofilms assessed as biofilm eradication incubated for 24 hrs followed by incubation for 24 hrs in fresh medium by Calgary biofilm device assay; assay type: functional
Procedure, shortened: (§3)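 Calgary biofilm device. Mid-log culture diluted 1000-fold in TSB with 0.5% glucose; biofilms grown on pegs 24 h at 37 °C. Pegs washed and challenged with twofold compound dilutions for 24 h at 37 °C, then moved to fresh medium for 24 h. MBEC is the lowest concentration leaving wells non-turbid. At least three independent experiments.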

[7] = test system: Staphylococcus epidermidis; test: Bactericidal activity against methicillin-resistant Staphylococcus epidermidis ATCC 35984 planktonic cells assessed as planktonic eradication incubated for 24 hrs followed by incubation for overnight in fresh medium by Calgary biofilm device assay; assay type: functional
Procedure, shortened: (§4)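 Calgary biofilm device. Biofilms grown 24 h at 37 °C in TSB with 0.5% glucose, then challenged 24 h with twofold compound dilutions. 20 μL of challenge medium transferred into fresh TSB with 0.5% glucose and incubated overnight at 37 °C. MBC is the concentration with no visible turbidity. At least three independent experiments.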

Enterococcus faecium [8] = test: Bactericidal activity against methicillin-resistant vancomycin-resistant Enterococcus faecium ATCC 700221 planktonic cells assessed as planktonic eradication incubated for 24 hrs followed by incubation for overnight in fresh medium by Calgary biofilm device assay; assay type: functional; procedure, shortened: as §4
Staphylococcus aureus [9] = test: Antibiofilm activity against methicillin-resistant Staphylococcus aureus BAA-44 biofilms assessed as biofilm eradication incubated for 24 hrs followed by incubation for 24 hrs in fresh medium by Calgary biofilm device assay; assay type: functional; procedure, shortened: as §3
Enterococcus faecalis [10] = test: Antibiofilm activity against Enterococcus faecalis OG1RF ATCC 47077 biofilms assessed as biofilm eradication incubated for 24 hrs followed by incubation for 24 hrs in fresh medium by Calgary biofilm device assay; assay type: functional
Procedure, shortened: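 Calgary biofilm device. Biofilms grown 24 h at 37 °C in BHI from mid-log culture diluted 1000-fold. Pegs washed and then challenged 24 h with twofold serial dilutions. Pegs moved to fresh BHI for 24 h recovery. MBEC = lowest concentration leaving no turbidity; at least three independent experiments.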

Enterococcus faecalis [11] = test: Bactericidal activity against […] Enterococcus faecalis OG1RF ATCC 47077 planktonic cells assessed as planktonic eradication incubated for 24 hrs followed by incubation for overnight in fresh medium by Calgary biofilm device assay; assay type: functional
Procedure, shortened: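 Calgary biofilm device in BHI. Biofilms grown 24 h at 37 °C and challenged 24 h with twofold compound dilutions. Challenge medium subcultured 1:10 into fresh BHI overnight at 37 °C. MBC is the concentration with no turbidity. At least three independent experiments.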

Enterococcus faecium [12] = test: Antibiofilm activity against methicillin-resistant vancomycin-resistant Enterococcus faecium ATCC 700221 biofilms assessed as biofilm eradication incubated for 24 hrs followed by incubation for 24 hrs in fresh medium by Calgary biofilm device assay; assay type: functional; procedure, shortened: as §3
Staphylococcus aureus [13] = test: Antibacterial activity against methicillin-resistant Staphylococcus aureus 147 assessed as bacterial growth inhibition; assay type: functional
Staphylococcus aureus [14] = test: Antibiofilm activity against methicillin-resistant Staphylococcus aureus BAA-1707 biofilms assessed as biofilm eradication incubated for 24 hrs followed by incubation for 24 hrs in fresh medium by Calgary biofilm device assay; assay type: functional; procedure, shortened: as §3
Staphylococcus aureus [15] = test: Antibacterial activity against methicillin-resistant Staphylococcus aureus 138 assessed as bacterial growth inhibition; assay type: functional
J774 = test: Cytotoxicity against mouse J774 cells assessed as reduction in cell viability […] by Alamar blue assay; assay type: toxicity, cell-based
[16] = test system: Mycobacterium tuberculosis; test: Antibacterial activity against Mycobacterium tuberculosis CDC1551 assessed as bacterial growth inhibition incubated for 5 days by luminescence based analysis; assay type: functional; conditions: CDC1551, 120 h, time 5 day
Procedure, shortened: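 Bioluminescent Mtb-lux CDC1551 reporter grown in Middlebrook 7H9 with 0.05% Tween 80, 10% OADC and kanamycin to OD600 0.4–0.8, then diluted to OD600 0.02. Added to twofold drug dilutions (0.003–200 μM). Incubated 5 days at 37 °C, 5% CO2. Luminescence read against 1% DMSO and 10 μM rifampicin controls to give % growth inhibition. MIC taken from a modified Gompertz fit.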

Staphylococcus aureus [17] = test: Antibacterial activity against methicillin-resistant Staphylococcus aureus clinical isolate 2 assessed as bacterial growth inhibition; assay type: functional
Staphylococcus aureus [18] = test: Antibacterial activity against methicillin-resistant Staphylococcus aureus 129 assessed as bacterial growth inhibition; assay type: functional
Erythrocyte = test: Hemolytic activity against human RBC at 200 uM measured after 1 hr; assay type: toxicity, cell-based
Procedure, shortened: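 2% hRBCs exposed to compound at 200 μM final, added from DMSO stock, for 1 h at 37 °C. Supernatant OD read at 405 nm. Hemolysis normalized between DMSO (0%) and Triton X (100%); three independent experiments.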

Staphylococcus aureus [19] = test: Antibacterial activity against methicillin-resistant Staphylococcus aureus 156 assessed as bacterial growth inhibition; assay type: functional
Staphylococcus aureus [20] = test: Antibacterial activity against methicillin-resistant Staphylococcus aureus clinical isolate 1 assessed as bacterial growth inhibition; assay type: functional
Staphylococcus aureus [21] = test: Bactericidal activity against methicillin-resistant Staphylococcus aureus BAA-1707 planktonic cells assessed as planktonic eradication incubated for 24 hrs followed by incubation for overnight in fresh medium by Calgary biofilm device assay; assay type: functional; procedure, shortened: as §4
Enterococcus faecalis [22] = test: Antibacterial activity against Enterococcus faecalis OG1RF ATCC 47077 assessed as bacterial growth inhibition incubated for 16 hrs by broth microdilution susceptibility test; assay type: functional
HepG2 = test: Cytotoxicity against human HepG2 cells assessed as reduction in cell viability […] by Alamar blue assay; assay type: toxicity, cell-based
Staphylococcus aureus [23] = test: Antibacterial activity against methicillin-resistant Staphylococcus aureus BAA-44 assessed as bacterial growth inhibition incubated for 16 hrs by broth microdilution susceptibility test; assay type: functional; procedure, shortened: as §2

`Oc1cc(Cl)cc2nc3ccccc3nc12` gave a pKa at 125 µM [1] of 8.04, an MIC [2] of 18.8 µM (≈ 4.34 µg/mL) and an MIC (Staphylococcus aureus [3]) of 25 µM (≈ 5.77 µg/mL). For the same compound, the MIC (Enterococcus faecium [4]) was over 50 µM and the Activity [5] was “Active”.
Compound `CN[C@H](CC(C)C)C(=O)N[C@H]1C(=O)N[C@@H](CC(N)=O)C(=O)N[C@H]2C(=O)N[C@H]3C(=O)N[C@H](C(=O)N[C@H](C(=O)O)c4cc(O)cc(O)c4-c4cc3ccc4O)[C@H](O)c3ccc(c(Cl)c3)Oc3cc2cc(c3O[C@@H]2O[C@H](CO)[C@@H](O)[C@H](O)[C@H]2O[C@H]2C[C@](C)(N)[C@H](O)[C@H](C)O2)Oc2ccc(cc2Cl)[C@H]1O` [VANCOMYCIN] has an MBEC [6] of over 2000 µM, an MBC [7] of 2 µM (≈ 2.9 µg/mL) and an MBC (Enterococcus faecium [8]) of 750 µM (≈ 1090 µg/mL). For the same compound, the MBEC (Staphylococcus aureus [9]) was over 2000 µM, the MBEC (Enterococcus faecalis [10]) was over 2000 µM and the MBC (Enterococcus faecalis [11]) was 11.7 µM (≈ 17 µg/mL). It also gave an MBEC (Enterococcus faecium [12]) of over 2000 µM.
For `CCSc1c(Br)c(O)c2nc3cccc(C)c3nc2c1Br`, the pKa at 125 µM [1] was 7.88, the MIC (Staphylococcus aureus [13]) was 0.31 µM (≈ 0.133 µg/mL) and the MBEC (Staphylococcus aureus [14]) was 200 µM. The MIC (Staphylococcus aureus [15]) was 0.31 µM (≈ 0.133 µg/mL), the IC50 (J774) was over 100 µM and the MBC [7] was 12.5 µM (≈ 5.35 µg/mL). It also gave an MIC [16] of 1.69 µM (≈ 0.724 µg/mL), an MIC (Staphylococcus aureus [17]) of 0.31 µM (≈ 0.133 µg/mL) and an MIC (Staphylococcus aureus [18]) of 0.31 µM (≈ 0.133 µg/mL). It also gave an Activity (Erythrocyte) of 5.7%, an MIC (Staphylococcus aureus [19]) of 0.31 µM (≈ 0.133 µg/mL) and an MIC (Staphylococcus aureus [20]) of 0.31 µM (≈ 0.133 µg/mL). The MBC (Staphylococcus aureus [21]) was 50 µM (≈ 21.4 µg/mL), the MIC (Enterococcus faecalis [22]) was 0.78 µM (≈ 0.334 µg/mL) and the IC50 (HepG2) was over 200 µM. The MIC (Staphylococcus aureus [23]) was 0.3 µM (≈ 0.128 µg/mL) and the MBEC (Enterococcus faecium [12]) was 3.13 µM.
